High-throughput results from PubChem BioAssay.
A selection: hits, their analogues and other compounds. The true share with any hit is near 4.6%.
CHO parental Ca: signal in parental CHO cells, OX1R antagonist counter-screen; actives 0.63% (n = 330,000); parental CHO-K1, ATP-induced calcium, Fluo-8 fluorescence; inhibition, % at 5.6 µM; AID 463079;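 active = inhibition above that plate's mean sample inhibition plus 3 SD, cut at about 26% in these data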
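Assay system: untransfected parental CHO cell line. Also added: ATP agonist challenge. Dosing: one dose, 5.6 µM nominal. Measured by: Fluo-8 fluorescence. Read-out: % inhibition. Benchmarks: ATP wells versus no-ATP DMSO wells. Repeats: no replicates.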
OX1R antag-1: blocks the human orexin 1 receptor; inhibition, % at 6.6 µM; O43613; OX1R-expressing cells, FRET antagonist read-out; actives 1.8% (n = 330,000); in the data active = inhibition mostly above about 38%, no sharp cut-off; inactive = mostly below about 40%
Target sequence (O43613 whole entry, looked up): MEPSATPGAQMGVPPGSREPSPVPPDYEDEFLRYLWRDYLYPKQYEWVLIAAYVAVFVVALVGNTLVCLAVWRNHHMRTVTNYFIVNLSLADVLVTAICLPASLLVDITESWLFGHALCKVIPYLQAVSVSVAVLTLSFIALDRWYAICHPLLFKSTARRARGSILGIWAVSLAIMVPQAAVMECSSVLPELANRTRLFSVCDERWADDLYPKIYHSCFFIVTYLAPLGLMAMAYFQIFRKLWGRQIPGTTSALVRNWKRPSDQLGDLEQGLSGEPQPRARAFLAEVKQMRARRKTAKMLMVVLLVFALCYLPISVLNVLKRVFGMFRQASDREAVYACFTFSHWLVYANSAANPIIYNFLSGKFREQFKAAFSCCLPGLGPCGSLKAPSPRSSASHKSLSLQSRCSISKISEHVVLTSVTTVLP
TAAR1 antag: human TAAR1 antagonism; CHO RD-HGA16 TAAR1, Fluo-8 calcium fluorescence, antagonist; inhibition, % at 3 µM; actives 1.5% (n = 360,000); Q96RJ0;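 active = inhibition above a per-plate cutoff, the mean inhibition of test compounds on that plate plus 3 SD, cut at about 49% in these data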
Target sequence (Q96RJ0 whole entry, looked up): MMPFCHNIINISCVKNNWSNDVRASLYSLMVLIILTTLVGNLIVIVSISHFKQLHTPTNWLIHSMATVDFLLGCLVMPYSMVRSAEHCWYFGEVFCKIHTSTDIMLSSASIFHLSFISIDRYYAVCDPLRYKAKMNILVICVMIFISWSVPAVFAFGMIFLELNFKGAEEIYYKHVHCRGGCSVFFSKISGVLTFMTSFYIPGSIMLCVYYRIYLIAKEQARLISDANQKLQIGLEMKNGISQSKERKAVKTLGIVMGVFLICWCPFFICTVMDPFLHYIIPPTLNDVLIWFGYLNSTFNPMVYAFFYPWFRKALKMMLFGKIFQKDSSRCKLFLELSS
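Test system: RD-HGA16 CHO cells with stable hTAAR1 and Gα16 / Probe or stimulus: EC80 β-phenethylamine stimulus / Times: seeding 17-24 h prior, 75-min 37 °C, 30-min RT dye loading / Detection: Fluo-8 calcium-sensitive fluorescence / Read-out basis: % inhibition scaled between DMSO and EC80 PEA controls / Repeats: singlicate, one well per test compound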
TAAR1 agonist: human TAAR1 agonism | Q96RJ0 | CHO RD-HGA16 TAAR1, Fluo-8 calcium fluorescence; vehicle wells 0%, saturating PEA agonist 100% | activation, % at 3 µM | actives 0.99% (n = 360,000) | AID 624467;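 active = activation above the mean activation of all test compounds in the run plus 3 SD, cut at about 38% in these data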
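Test system: RD-HGA16 (CHO) cells co-expressing Gα16 and hTAAR1; dosing: one-point dosing at 3 µM (nominal); timing: 17-24 h seeding, 75 min 37 °C dye, 30 min RT; signal: kinetic Fluo-8 calcium fluorescence; read-out basis: % activation relative to PEA EC100 response; controls: DMSO and PEA EC100; replicates: n 1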
GPR7 antag: antagonists of human GPR7 (neuropeptides B/W receptor 1); inhibition, % at 4.4 µM; actives 1.1% (n = 290,000); P48145; GPR7-expressing cells, fluorescence antagonist assay; in the data active = inhibition above about 16%, passing the limit was not always enough;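 note: cells stimulated with the agonist NPW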
OX1R antag-2: human HCRTR1 antagonism | O43613 | CHO/OX1R cells, Fluo-8 calcium fluorescence, orexin A | inhibition, % at 5 µM | actives 0.43% (n = 330,000) | AID 434989;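 active = inhibition above its plate's threshold, mean inhibition of all tested compounds on the plate plus 3 SD, cut at about 37% in these data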
Large screens that a line does not name were inactive.

Oc1ccc(Oc2ccc(Oc3ccc(O)cc3)cc2)cc1	TAAR1 antag 51
O=C(Nc1ccc(Cl)c(Cl)c1)Oc1ccc(NC(=O)c2ccco2)cc1	CHO parental Ca 42
COc1ccc(CCNC(=O)Cn2ccc3cc(S(=O)(=O)N4CCCC4)ccc32)cc1OC	OX1R antag-1 57
O=C(O)c1ccc(N/N=C/C=C/c2ccc([N+](=O)[O-])o2)cc1	CHO parental Ca 52, OX1R antag-2 49
CCCNC(=O)C1(C)CCN(C(=O)c2ccccc2OC)C1 (stereo unspecified)	none (no result: CHO parental Ca, OX1R antag-1, GPR7 antag, OX1R antag-2)
COc1ccccc1OCc1nnc(SCC(=O)NCc2ccco2)n1Cc1ccco1	none
CC(C)Nc1nc(NCCOc2ccccc2)c2sccc2n1	none (no result: CHO parental Ca, OX1R antag-1, GPR7 antag, OX1R antag-2)
COc1ccccc1CCNC(=O)C(=O)NCC1OCCCN1S(=O)(=O)c1cc(C)ccc1C (stereo unspecified)	OX1R antag-1 66
Cc1ccc(C)c(OCCC(=O)OCC(=O)NCc2ccccc2)c1	none (no result: GPR7 antag)
CN(C)c1c([N+](=O)[O-])cc2[nH]c(=O)[nH]c2c1[N+](=O)[O-]	OX1R antag-1 42
CC(=O)Nc1ccc(NC(=O)CCn2nnc3ccccc32)cc1	none
Cc1ccc(S(=O)(=O)N2[C@@H](c3cccc(Cl)c3)C(C(=O)O)=CC[C@H]2c2ccc(Cl)cc2)cc1	OX1R antag-1 74, TAAR1 antag 52 (no result: GPR7 antag)
Cc1ccc(C)c(-c2cc(C(=O)NNC(=S)NCC(C)C)c3ccccc3n2)c1	TAAR1 antag 50
Cc1nc2ccccc2c(N)c1C(=O)/C=C/c1ccccc1	TAAR1 agonist 41
COc1ccc(NC(=O)C2CCCCN2S(=O)(=O)c2ccccc2)cc1S(=O)(=O)N1CCOCC1 (stereo unspecified)	TAAR1 antag 58 (no result: CHO parental Ca, OX1R antag-1, GPR7 antag, OX1R antag-2)
CC1=C(C(=O)N2CCCCCC2)CC(CC(=O)NC2CCCC2)C(=O)N1CCC1=CCCCC1 (stereo unspecified)	none (no result: CHO parental Ca, OX1R antag-1, GPR7 antag, OX1R antag-2)
CCCCC(C(=O)NC(C)c1ccccc1)C(=O)NC(C)c1ccccc1 (stereo unspecified)	OX1R antag-1 57
CC(C)CC1C(=O)N(Cc2cn(CCC3OCCO3)nn2)CCS(=O)(=O)N1Cc1ccc(-c2ccc(F)cc2)cc1 (stereo unspecified)	TAAR1 antag 54 (no result: CHO parental Ca, OX1R antag-1, GPR7 antag, OX1R antag-2)
Cc1cc(C)nc(N2CCCC(C(=O)Nc3ccc4c(c3)OCO4)C2)n1 (stereo unspecified)	TAAR1 antag 67, TAAR1 agonist 38
CCOC(=O)C1=CCN(S(=O)(=O)c2ccc([N+](=O)[O-])cc2)C1c1ccc(C)cc1 (stereo unspecified)	none (no result: CHO parental Ca, OX1R antag-1, GPR7 antag, OX1R antag-2)
CC(=O)N1CN(C2CC(C)(C)NC(C)(C)C2)Cc2c1sc1c2CCCC1	none
O=C1c2ccccc2C(=O)c2c1ccc(C(=O)N1CCCCC1)c2NCCO	none
Cn1c(-c2ccccc2)c(Sc2ccccc2)c2cc(-c3ccc4[nH]ccc4c3)ccc21	none (no result: CHO parental Ca, OX1R antag-1, GPR7 antag, OX1R antag-2)
Cc1ccc(NC(=O)c2cc(N3C(=O)CCC3=O)ccc2N2CCOCC2)cc1	none
CC(C)(C)c1nc(NC(=O)Nc2ccccc2)sc1Br	CHO parental Ca 47, GPR7 antag 32, OX1R antag-2 60
COCCNC(=S)N1CCN(c2nc(-c3ccc(F)cc3)cs2)CC1	none
Cn1c(=O)c2c(nc(N3CCCCCC3)n2CC(O)COc2ccccc2)n(C)c1=O (stereo unspecified)	none
NC(=O)c1ccc(SCC(=O)OCC(=O)N2CCCCC2)c([N+](=O)[O-])c1	OX1R antag-1 63 (no result: GPR7 antag)
O=C(CN1C(=O)NC2(CCCCCC2)C1=O)Nc1ccc2c(c1)CCC2	GPR7 antag 70
Cc1cc(C)n2nc(Sc3ncccc3[N+](=O)[O-])nc2n1	OX1R antag-1 45
Cc1ccnc(NC(=O)c2cccc(NC(=O)c3ccc(Cl)c(Cl)c3)c2)c1	TAAR1 antag 54.1 (no result: CHO parental Ca, OX1R antag-1, GPR7 antag, OX1R antag-2)
CC(C)CN(C(=O)COC(=O)c1ccc([N+](=O)[O-])s1)c1c(N)n(Cc2ccccc2)c(=O)[nH]c1=O	none (no result: GPR7 antag)
O=C(O)c1cnc(-c2ccccc2)nc1-c1ccccc1	OX1R antag-1 62
O=C(CSc1nc2ncc(Cl)cc2[nH]1)Nc1ccccc1-c1ccccc1	OX1R antag-1 34.6
CCOC(=O)N1CCN(C(=O)Cc2ccccc2OC)CC1	none
COc1c([N+](=O)[O-])cc(C(=O)NNC(=O)c2ccc(C)cc2)cc1[N+](=O)[O-]	OX1R antag-1 46
COC(=O)[C@]12C[C@H](CC(=O)N3CCOCC3)C(=O)N(Cc3ccccc3)C1=C[C@H](C(C)C)O[C@@H]2C1CC1	none (no result: CHO parental Ca, OX1R antag-1, GPR7 antag, OX1R antag-2)
CCCN1C(=O)/C(=C\C=C2/Sc3ccccc3N2CC)SC1=S	none (no result: CHO parental Ca, OX1R antag-1, TAAR1 antag, TAAR1 agonist, OX1R antag-2)
O=C(NCCS(=O)(=O)c1ccc(Br)cc1)c1c(F)cccc1F	none
COC(=O)[C@]12CCCCC=C1N(Cc1cccc3ccccc13)C(=O)[C@H](CC(=O)N1CCC(c3ccccc3)CC1)C2	none (no result: CHO parental Ca, OX1R antag-1, GPR7 antag, OX1R antag-2)
CC(C)C(=O)N1CCCC1(C)C(=O)N(C)Cc1cccc2ccccc12 (stereo unspecified)	none (no result: CHO parental Ca, OX1R antag-1, GPR7 antag, OX1R antag-2)
Cc1cccc(OCC(=O)Nc2ccccc2N2CCCCC2)c1	none
NC(=O)CC(NC(=O)Cc1ccc(Br)cc1)c1ccc(N2CCC(N3CCCCC3)CC2)c([N+](=O)[O-])c1 (stereo unspecified)	none
CN1CCN(S(=O)(=O)c2ccc(Sc3nc4ccccc4[nH]3)c3nsnc23)CC1	OX1R antag-1 163
CCN(CC)C(=O)c1ccccc1NC(=O)c1ccccc1	none
COc1ccc(NC(=O)CSc2nnc3ccc(-c4ccncc4)nn23)cc1OC	none
CCOc1ccc(N(C)S(=O)(=O)c2cc(-c3cc(C)no3)ccc2CC)cc1	CHO parental Ca 64.2, TAAR1 antag 58.3, OX1R antag-2 43.1
Cn1cc(C(=O)Nc2ccc(F)c(Cl)c2)cn1	none
CCCN1C(=O)c2cc(C(=O)Nc3cccc(C(C)=O)c3)ccc2C1Nc1cccc(C(C)=O)c1 (stereo unspecified)	TAAR1 antag 74
O=Nc1c(O)n(Cc2ccc(Cl)cc2Cl)c2ccccc12	CHO parental Ca 87
O=C(CN1C(=O)c2cccc3cccc(c23)C1=O)NCCCO	OX1R antag-1 57
CCCCNC(=O)C[C@H]1C[C@@]2(C(=O)OC)C(=C[C@H](C(C)(C)C)O[C@@H]2C)N(CCC2=CCCCC2)C1=O	none (no result: CHO parental Ca, OX1R antag-1, GPR7 antag, OX1R antag-2)
CC(Cc1cccs1)NC(=O)Nc1ccc(Cl)c(Cl)c1 (stereo unspecified)	CHO parental Ca 63, OX1R antag-1 49, OX1R antag-2 47
CCN(C(=O)COC(=O)/C=C/c1cccc(Br)c1)C1CCS(=O)(=O)C1 (stereo unspecified)	none
CCOC(=O)N1CCOCCOCCN(C(=O)OCC)CCOCC1	none
COc1ccc(Cn2nnnc2CN(Cc2cc3ccc(C)cc3[nH]c2=O)C2CCCC2)cc1	OX1R antag-1 43
COc1ccc(CNC(=O)c2c(C)oc3c2C(=O)c2ccccc2C3=O)cc1	none
Cc1cc(Br)cc(/C=N/NC(=O)c2ccc3c(c2)OCO3)c1O	OX1R antag-1 64
CC1(C(=O)O)CCN1C(=O)c1ccccc1F (stereo unspecified)	none (no result: CHO parental Ca, OX1R antag-1, GPR7 antag, OX1R antag-2)
